Molecules are shown by their SMILES. The source made the active and inactive calls. The calls are words filed in the database; no cut-off is given here.

For experiment [1], the system named is GM15850. Put plainly: Protection against DEM-induced loss of mitochondrial membrane potential in human GM15850 cells at 5 uM after 16 hrs using TMRM/JC-1 staining by flow cytometry analysis relative to control. In kind it is functional. An outline of the steps: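 FRDA lymphocytes were pretreated with compound for 16 h, then given 5 mM DEM for 140 min. Cells were washed twice with PBS and stained with 250 nM TMRM in PBS-glucose for 15 min at 37 °C in the dark. Flow cytometry read the FL2-H channel (488 nm excitation), 10 000 events, with FCCP as the depolarized control. Result is the % of cells with intact Δψm (top right quadrant). Mean ± SEM of three experiments in duplicate.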

The next experiment deals with CCRF-CEM. Put plainly: Antioxidant activity in human CEM cells assessed as inhibition of glutathione depletion-induced ROS production at 5 uM after 16 hrs using DCFH-DA staining by flow cytometry analysis. Format: functional, cell-based. The method in brief:
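CEM leukemia lymphocytes (5 × 10⁵ cells in 1 mL) were given compound for 16 h at 37 °C in 5% CO2. They were then exposed to 5 mM diethyl maleate for 40 min to deplete GSH. After a PBS wash they were stained with 10 μM DCFH-DA in PBS with 20 mM glucose for 20 min at 37 °C in the dark. DCF fluorescence was read by flow cytometry (488 nm excitation, FL1-H), 10 000 events. Mean ± SEM of two experiments, each in duplicate.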

The subject of experiment [2] is GM15850. The experiment in a line: Antioxidant activity in human GM15850 cells assessed as inhibition of glutathione depletion-induced ROS production at 5 uM after 16 hrs using DCFH-DA staining by flow cytometry analysis. In kind it is functional, cell-based. The method in brief:
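FRDA lymphocytes (5 × 10⁵ cells in 1 mL) were pretreated with compound for 16 h at 37 °C in 5% CO2. GSH was then depleted with 5 mM diethyl maleate for 80 min. Cells were washed and loaded with 10 μM DCFH-DA in PBS with 20 mM glucose for 20 min at 37 °C in the dark. DCF was measured by flow cytometry (488 nm, FL1-H), 10 000 events. Two experiments in duplicate, mean ± SEM.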
(A flow cytometer gives signals particle by particle.)

A short description of experiment [3]: Antioxidant activity in human GM15850 cells assessed as inhibition of glutathione depletion-induced lipid peroxidation at 10 uM after 16 hrs using C11-BODIPY581/591 by FACS analysis relative to control. The arrangement: scale not given: the % may be the effect or the level left. In kind it is functional. The method in brief: (§1)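 FRDA lymphocytes at 5 × 10⁵ cells/mL received compound (5 or 10 μM final) for 16 h at 37 °C. Cells were loaded with 1 μM C11-BODIPY581/591 in phenol red-free RPMI for 30 min in the dark, then stressed with 5 mM DEM for 2 h. After washing, green (oxidized) fluorescence was read by FACS, 10 000 events. Scavenging % = [(100 − % mean)/(100 − % mean of untreated control)] × 100. Duplicates, three independent experiments.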

Experiment [4] can be described thus: Antioxidant activity in human GM15850 cells assessed as inhibition of glutathione depletion-induced lipid peroxidation at 5 uM after 16 hrs using C11-BODIPY581/591 by FACS analysis relative to control. Format: functional. More on the design: scale not given: the % may be the effect or the level left. An outline of the steps: as §1
Experiment [5] has as its system GM15850. The experiment in a line: Cytoprotective activity in human GM15850 cells assessed as glutathione depletion-induced reduction of cell viability at 5 uM after 17 hrs by trypan blue exclusion assay relative to control. Format: functional. An outline of the steps:
(§2)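 FRDA lymphocytes were grown in RPMI 1640 with 15% fetal calf serum and 2 mM glutamine. Cells seeded at 5 × 10⁵ cells/mL were preincubated with compound for 17 h at 37 °C, then given 5 mM DEM for a further 6 h. Viability was scored by 0.4% trypan blue exclusion on a hemacytometer, counting at least 500 cells per group. Values are % of the untreated control (100%). Mean ± SEM, n = 3.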

Experiment [6] deals with GM15850. The experiment in a line: Cytoprotective activity in human GM15850 cells assessed as glutathione depletion-induced reduction of cell viability at 0.125 uM after 17 hrs by trypan blue exclusion assay relative to control. Format: functional. The method in brief:
as §2

Experiment [7] concerns GM15850. The experiment in a line: Cytoprotective activity in human GM15850 cells assessed as glutathione depletion-induced reduction of cell viability at 0.25 uM after 17 hrs by trypan blue exclusion assay relative to control. In kind it is functional. The method in brief: as §2
Experiment [8] has as its system GM15850. Put plainly: Cytoprotective activity in human GM15850 cells assessed as glutathione depletion-induced reduction of cell viability at 2.5 uM after 17 hrs by trypan blue exclusion assay relative to control. In kind it is functional. The method in brief: as §2

As to `CCCCCCCCCCCCCC1=C(O)C(=O)C=C(NCCCC(=O)O)C1=O`, the Activity with GM15850 [1] stood at 27%; in experiment [3], 24%; in [4], 8%; with GM15850 [5] it was 36%. Further, the outcome with CCRF-CEM and in the experiment on GM15850 [2] was Active.

With `CCCCCCCCCCCCCC1=C(OC)C(=O)C=C(NCCCC(=O)O)C1=O`, the Activity in the experiment with GM15850 [1] was found to be 60%; in experiment [3] it was 51%; in experiment [4], 41%; in the experiment with GM15850 [5], 74%. In addition, the outcome with CCRF-CEM and with GM15850 [2] was Active.

As for `CCCCCCCCCCCCCC1=C(OC)C(=O)C=C(NCCCC(=O)OC(C)(C)C)C1=O`, the Activity in the experiment with GM15850 [1] is recorded as 85%; in experiment [3], 86%; in experiment [4] it was 72%; in the experiment with GM15850 [6], 48%; with GM15850 [7], 58%; in the experiment with GM15850 [8], 84%. In addition, the Activity in the experiment on GM15850 [5] stood at 93%. Besides, the outcome in the experiment with CCRF-CEM and with GM15850 [2] was Active.

For `CCCCCCCCCCCCCC1=C(O)C(=O)C=C(NCCCC(=O)OC(C)(C)C)C1=O`, the Activity with GM15850 [1] worked out at 40%; in experiment [3] it was 37%; in experiment [4], 26%; in the experiment with GM15850 [5], 50%. In addition, the outcome in the experiment on CCRF-CEM and in the experiment on GM15850 [2] was Active.

These data come from ChEMBL document CHEMBL2203117, “Synthesis and biological activities of N-(3-carboxylpropyl)-5-amino-2-hydroxy-3-tridecyl-1,4-benzoquinone and analogues” (2012).
